This is an account of results in ChEMBL document CHEMBL1914293, “Pharmacophore-based discovery of FXR-agonists. Part II: identification of bioactive triterpenes from Ganoderma lucidum” (Bioorg Med Chem, 2011).

Common to all, as to type: functional, cell-based
For assay [1], the system named is HUVEC. Put plainly: Antiinflammatory activity in human HUVEC cells assessed as inhibition of LPS-induced IL-8 mRNA expression at 5 uM for 10 mins measured after 4 hrs of LPS challenge by Q-PCR analysis. The method in brief: (§1)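 hTERT-immortalized HUVEC (HUVECtert) were grown in M199 with 20% FBS, endothelial cell growth supplement and antibiotics. Cells were treated with compounds at 5 μM, then stimulated with TNFα (human recombinant, 100 ng/mL) or LPS (E. coli 055:B5, 300 ng/mL). IL-8 and E-selectin mRNA were measured by qPCR, normalized to β2-microglobulin (Pfaffl method), and expressed as fold over untreated control. Statistics used ANOVA with Bonferroni post-test.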

Assay [2] deals with HUVEC. Put plainly: Antiinflammatory activity in human HUVEC cells assessed as inhibition of TNF-alpha-induced IL-8 mRNA expression at 5 uM for 10 mins measured after 4 hrs of LPS challenge by Q-PCR analysis. An outline of the steps: as §1
For assay [3], the target named is T1, Bile acid receptor/Retinoic acid receptor RXR-alpha (Mus musculus, UniProt P28700+Q60641).
T1 sequence (P28700 whole entry): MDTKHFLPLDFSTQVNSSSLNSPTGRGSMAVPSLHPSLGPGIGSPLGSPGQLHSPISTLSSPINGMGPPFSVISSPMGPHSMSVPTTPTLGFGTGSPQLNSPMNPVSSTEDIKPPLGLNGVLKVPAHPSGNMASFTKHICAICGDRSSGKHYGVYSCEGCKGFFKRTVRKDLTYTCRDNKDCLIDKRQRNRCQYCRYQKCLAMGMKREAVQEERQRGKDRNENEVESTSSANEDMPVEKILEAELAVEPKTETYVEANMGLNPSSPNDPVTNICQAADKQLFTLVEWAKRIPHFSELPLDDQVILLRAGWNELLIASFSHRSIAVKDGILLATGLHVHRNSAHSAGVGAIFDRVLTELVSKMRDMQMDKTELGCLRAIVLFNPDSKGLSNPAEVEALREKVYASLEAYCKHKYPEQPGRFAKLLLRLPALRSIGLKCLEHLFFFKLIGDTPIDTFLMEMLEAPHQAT
T1 sequence (Q60641 whole entry): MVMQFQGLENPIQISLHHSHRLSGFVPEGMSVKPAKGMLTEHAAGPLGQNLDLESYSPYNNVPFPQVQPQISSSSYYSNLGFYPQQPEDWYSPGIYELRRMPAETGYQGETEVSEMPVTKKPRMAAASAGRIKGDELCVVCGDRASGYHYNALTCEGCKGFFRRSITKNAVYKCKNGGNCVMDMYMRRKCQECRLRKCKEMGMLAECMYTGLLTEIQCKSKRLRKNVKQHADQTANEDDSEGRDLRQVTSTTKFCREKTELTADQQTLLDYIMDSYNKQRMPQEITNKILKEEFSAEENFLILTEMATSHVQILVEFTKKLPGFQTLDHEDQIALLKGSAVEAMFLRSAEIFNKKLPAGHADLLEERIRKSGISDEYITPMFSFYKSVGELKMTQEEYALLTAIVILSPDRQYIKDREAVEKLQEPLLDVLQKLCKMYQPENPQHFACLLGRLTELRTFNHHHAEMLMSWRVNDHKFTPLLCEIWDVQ
Put plainly: Agonist activity at full length mouse FXR/RXRalpha expressed in human HEK293 cells assessed as induction of transcriptional activity after 18 hrs by dual luciferase reporter gene assay.

Assay [4] deals with HUVEC. As to the kind of experiment: Antiinflammatory activity in human HUVEC cells assessed as inhibition of TNF-alpha-induced E-selectin mRNA expression at 5 uM for 10 mins measured after 4 hrs of LPS challenge by Q-PCR analysis. An outline of the steps: as §1
The subject of assay [5] is HUVEC. Put plainly: Antiinflammatory activity in human HUVEC cells assessed as inhibition of LPS-induced E-selectin mRNA expression at 5 uM for 10 mins measured after 4 hrs of LPS challenge by Q-PCR analysis. The method in brief: as §1

The source made the active and inactive calls. The rule behind the calls is not given here.

The EC50 is the midpoint of the concentration-response curve. Turning to `CC(C)[C@@H](C)/C=C/[C@@H](C)[C@H]1CC[C@@H]2[C@]1(C)CC[C@H]1[C@]23C=C[C@]2(C[C@@H](O)CC[C@]12C)OO3` [ERGOSTEROL PEROXIDE], the inhibition result in the assay with HUVEC [1], in the assay with HUVEC [2], in the assay on HUVEC [4] and with HUVEC [5] was “Active” throughout. Also, the concentration giving a half-maximal response (EC50) in assay [3] turned out to be 0.85 µM.

`C/C(=C/CC[C@@H](C)[C@H]1C[C@H](O)[C@@]2(C)C3=CC[C@H]4C(C)(C)C(=O)CC[C@]4(C)C3=CC[C@]12C)C(=O)O` [GANODERIC ACID TR]: the inhibition result with HUVEC [1], in the assay with HUVEC [2], with HUVEC [4] and in the assay on HUVEC [5] was “Active” in each case. For the same compound, the 50% effective concentration (EC50) in assay [3] is more than 14 µM.

As to `C[C@H](CCC=C(CO)CO)[C@H]1CC[C@@]2(C)C3=CC[C@H]4C(C)(C)C(=O)CC[C@]4(C)C3=CC[C@]12C` [GANODERIOL F], the inhibition result with HUVEC [1], in the assay on HUVEC [2], with HUVEC [4] and in the assay on HUVEC [5] was “Active” throughout. Further, the concentration for a half-maximal effect (EC50) in assay [3] stood at 5 µM.

Turning to `C[C@H](CC[C@H](O)[C@](C)(O)CO)[C@H]1CC[C@@]2(C)C3=CC[C@H]4C(C)(C)C(=O)CC[C@]4(C)C3=CC[C@]12C` [GANODERMANONTRIOL], the inhibition result in the assay with HUVEC [1], in the assay on HUVEC [2], with HUVEC [4] and in the assay with HUVEC [5] was “Active” throughout. In assay [3], the EC50 turned out to be 2.5 µM.

Consider `C[C@H](CC[C@H](O)C(C)(C)O)[C@H]1CC[C@@]2(C)C3=C(CC[C@]12C)[C@@]1(C)CCC(=O)C(C)(C)[C@@H]1CC3=O` [LUCIDUMOL A], for which the inhibition result with HUVEC [1], in the assay with HUVEC [2], in the assay on HUVEC [4] and with HUVEC [5] was “Active” throughout. For the same compound, the concentration for a half-maximal effect (EC50) in assay [3] is more than 18.6 µM.
